The list is not random: actives were taken first. Their share in the collection is about 2.2%.
eIF4E-4G inh = eIF4E/eIF4G interaction inhibition in translation initiation; inhibition, % at 21.7 µM; TR-FRET eIF4E-eIF4GI(517-606) binding, 2 h; 0.37% of 220,000 active; P63073+Q04637; AID 782;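 active = inhibition above about 30%, limit read from the data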;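 also: 0% = full FRET control wells and 100% = background wells lacking eIF4GI fragment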
p97 ATPase inh = human p97 ATPase inhibition; P55072; recombinant p97 ATPase, Kinase-Glo ATP luminescence, 3 h; inhibition, % at 8 µM; 0.42% of 220,000 active; AID 1481; in the data active = inhibition above about 15%;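 also: 0% = DMSO vehicle and 100% = wells lacking enzyme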
Biofilm kill mix = mixture kills Candida albicans biofilm cells. C. albicans biofilm persisters + clotrimazole, fluorescence viability; primary screen in compound mixtures of four per well. inhibition, % at 7.6 µM. 0.02% of 120,000 active;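 active = inhibition above 30.3% in the primary screen of four-compound pools, then above 30% when the compound was retested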;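 also: compounds exposed to preformed 24 h biofilms for 48 h; 0% = untreated biofilm control and 100% = clotrimazole plus chlorhexidine kill blank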
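Test system: C. albicans biofilms. Buffer or medium: RPMI/MOPS medium, pH 7.0. Timing: 48 h compound exposure at 37 °C. Technique: Alamar Blue fluorescence. Evaluation: percent inhibition of biofilm viability.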
Hck-Nef inh = blocks Nef-activated human Hck kinase; P08631; Recombinant Hck-YEEI plus Nef, Z-Lyte FRET kinase assay; inhibition, % at 20 µM; 0.68% of 220,000 active;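 active = Hck-Nef kinase inhibition above about 50%, limit read from the data; inactive = inhibition below that limit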;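 also: 0% = DMSO with Hck plus Nef and 100% = Hck alone without Nef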
PERK inhibitor = human PERK inhibition, primary cell-based screen | Q9NZJ5 | CHO PERK-DD fusion, SEAP luminescence translation reporter | inhibition, % at 5.6 µM | 0.17% of 220,000 active | AID 1416;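 active = inhibition above the mean inhibition of all tested compounds plus 3 SD, set separately per screening campaign, cut at about 2.9% in these data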;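 also: PERK kinase domain activated by AP20187 dimerizer at 100 nM; 0% = DMSO with dimerizer and 100% = rapamycin at 8.4 µM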
14-3-3 Bad inh = disrupts binding of bovine 14-3-3 zeta to phospho-Bad peptide; AID 781; P63103; TR-FRET 14-3-3zeta/Dy647-pBad peptide displacement, 1 h; 0.71% of 220,000 active; inhibition, % at 21.7 µM;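 active = inhibition above about 70%, limit read from the data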;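 also: 0% = full 14-3-3 plus peptide FRET controls and 100% = background without 14-3-3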
Target sequence (P63103 whole entry, looked up): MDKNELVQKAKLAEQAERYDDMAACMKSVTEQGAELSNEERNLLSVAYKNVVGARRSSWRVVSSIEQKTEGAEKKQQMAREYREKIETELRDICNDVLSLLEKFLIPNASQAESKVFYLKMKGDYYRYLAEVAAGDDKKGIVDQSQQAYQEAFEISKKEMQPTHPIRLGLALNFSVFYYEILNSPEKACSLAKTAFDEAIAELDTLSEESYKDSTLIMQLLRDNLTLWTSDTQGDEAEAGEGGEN
Numbers without * were called inactive; / = not tested or not shown; [ ] = another dose, or the depositor's remark.

SMILES	eIF4E-4G inh	p97 ATPase inh	Biofilm kill mix	Hck-Nef inh	PERK inhibitor	14-3-3 Bad inh
CCSc1sccc1C1C(C#N)=C(N)N(c2cccnc2)C2=C1C(=O)CCC2 (stereo not drawn)	-4	2	/	0	-1	90*
O=[N+]([O-])c1cc(Cc2ccccc2)cc(C=Nc2ccc(N3CCOCC3)cc2)c1O	7	2	20	31	0	6
CCOC(=O)/C(C#N)=C/c1ccc(OC(=O)c2ccccn2)cc1	31*	-1	18	1	0	81*[fluorescence artefact?]
Cn1cnnc1Sc1ccc(C(=O)OCC(=O)Nc2cc(Cl)cc(Cl)c2)cc1[N+](=O)[O-]	29	-4	11	2	0	86*[fluorescence artefact?]
O=C(O)c1ccc(-c2ccc(/C=C3\NC(=O)N(Cc4ccc(Cl)cc4)C3=O)o2)cc1	33*	3	15	18	1	29
COc1ccc(-c2nn[nH]n2)cc1OC	-9	1	/	-1	1	36
O=C(N[C@@H](Cc1ccccc1)C(=O)O)c1ccc(C(F)(F)F)cc1	0	1	13	-5	0	3
CC1(C)CC(=O)c2sc(NS(C)(=O)=O)nc2C1	2	-5	/	7	0	71*
O=C1CC(=O)c2c1cccc2[N+](=O)[O-]	29	17*	3	75*	0	31
COc1ccc(C(=O)NCC(=O)OCC(=O)c2ccc3c(c2)NC(=O)CO3)cc1	2	0	16	-2	1	-4
Cc1ccccc1-n1c(SCC(=O)N/N=C/c2c(C)nn(-c3ccccc3)c2C)nc2ccccc2c1=O	-1	1	12	-2	-1	89*
CCOc1ccccc1N(C)C(=O)c1nn(-c2ccc(OC)cc2OC)c(=O)c2ccccc12	-3	-2	19	1	0	2
CCOc1ccc(C2C([N+](=O)[O-])=C(C)N(C)C(=O)N2C)cc1OC (stereo not drawn)	-1	7	-7	19	0	-13
CC(=O)Nc1ccc(NC(=O)Nc2cc(C)cc(C)c2)cc1	-8	3	17	-20	3.6*	-3
CCCCN(C)C(=O)c1c[nH]c2ccc(S(=O)(=O)N3CCOCC3)cc2c1=O	-1	4	/	-2	2	5
CCCCOc1ccccc1C1C(C(=O)OC)=CN(CC)C=C1C(=O)OC	8	-10	/	62*	-1	-13
COc1ccc(Nc2ccc(OC)cc2)cc1	8	15*	12	-16	-1	4
O=C(Nc1ccc(Oc2ccccc2)cc1)C1CCN(c2ncccn2)CC1	-3	-7	/	0	0	79*
CC1(C)CCN(Cc2ccccc2)C1CC#N (stereo not drawn)	-3	2	/	1	1	71*
CC(=O)Oc1ccc2c(c1)OC(c1ccccc1)CC21CC(C)(C)NC(=S)N1 (stereo not drawn)	39*	-8	/	-2	0	4
Cc1ccc(-c2sc(C)nc2CC(=O)O)cc1	1	3	/	-1	1	4
CCn1nc(NC(=O)C2CCCO2)c2cc3cc(C)ccc3nc21 (stereo not drawn)	3	4	-4	9	1	2
CCn1c2ccccc2c2nc3cc(S(=O)(=O)N4CCOCC4)ccc3nc21	48*	-4	/	-4	-1	33
CC(C)(C)c1ccc(CCC2OCC(C[N+]3(C)CCOCC3)O2)cc1 (stereo not drawn)	91*	3	14	13	1	-1
CC(C)N1CCc2c(sc(NC(=O)c3cc4cc([N+](=O)[O-])ccc4s3)c2C(N)=O)C1	4	2	16	9	0	95*
O=C(CSc1nc2ccc([N+](=O)[O-])cc2[nH]1)NCCc1ccccc1	1	-4	/	0	0	2
O=C(Nc1ccc(Br)cc1)c1ccccc1CC[N+](=O)[O-]	1	0	/	-1	0	-10
CCOC(=O)CNc1nc(Cl)nc(Nc2ccc(Cl)cc2)n1	0	-4	15	8	-1	10

Screening results as filed in PubChem.
